This is an account of results in ChEMBL document CHEMBL4513216, “Probing the Open Global Health Chemical Diversity Library for Multistage-Active Starting Points for Next-Generation Antimalarials” (ACS Infect Dis, 2020).

A short description of the data set: Toxicity liver stage against HepG2, at 10uM. To be noted: human, HepG2-A16-CD81EGFP cells; read-out: INHIBITION
Also on record: test concentration 10 uM, cell line HepG2-A16-CD81EGFP. Format: cell-based. The essentials: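 Uninfected HepG2-A16-CD81EGFP cells, 3 × 10^3 per well, 1536-well, plated on prespotted compound at 10 μM final, parasite-free screening media added to match infected plates; puromycin 10 μM positive, DMSO 0.5% negative; run in parallel with 48 h PbLuc assay at 37 °C, 5% CO2; viability by CellTiter-Glo luminescence, normalized to controls.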
In the case of `CCS(=O)(=O)c1ccc2oc([C@H]3CCN(Cc4ccccn4)C3)nc2c1`, the cytotoxicity at 10 µM was -0.125%. Turning to `O=C([C@@H]1Cc2[nH]cnc2CN1CC1CC1)N1CCCC1`, the cytotoxicity at 10 µM was determined as 2.5%. With `O=C1CC(c2ccccc2)c2c(c(C(=O)O)cn2-c2ccccc2)N1` (stereo unspecified), the cytotoxicity at 10 µM is -0.0616%. Take `CN(C)S(=O)(=O)N1CCN(C(=O)c2cc(-c3ccc(Br)s3)n[nH]2)CC1`: the cytotoxicity at 10 µM was -2.66%.

Regarding `CN(C)C(=O)N1Cc2ccccc2C2(CCN(C3CCOCC3)CC2)C1`, the cytotoxicity at 10 µM was 7.21%. `CC(C)CNC(=O)N1C[C@H]2CCN[C@H]2C1`: the cytotoxicity at 10 µM stood at 7.12%. As to `C[C@@H]1CN(C(=O)c2ccccc2F)C[C@]12CCN(CCN(C)C)C2=O`, the cytotoxicity at 10 µM stood at 3%. On to `CCc1cnc(N2CCC3(CC2)CCN(c2cnn(C)c2)C3=O)nc1`, for which the cytotoxicity at 10 µM is -2.2%.

`CNC(=O)C1CCC2(CCN(c3ncc(C)cn3)CC2)CO1` (stereo unspecified): the cytotoxicity at 10 µM is -4.66%.

Take `CN(C)C(=O)CN1CCC2(CCCN(c3ncc(F)cn3)C2)C1=O` (stereo unspecified): the cytotoxicity at 10 µM was determined as 9.51%.

For `CC(C)CC(=O)N1CCCn2cnc(CN3CCCC3=O)c2C1`, the cytotoxicity at 10 µM was -6.42%. Next, `CCn1ccc(-c2cc(C(=O)O)n3nc(C(F)(F)F)c(Br)c3n2)n1`: -1.47%. Next, `O=C(CCCc1ccccn1)Nc1cccc(N2CCCNC2=O)c1`: 1.94%; `CNS(=O)(=O)c1cccc(CNCc2ccsc2)c1`: -2.54%; `Cc1nn(C)c(Cl)c1C1CCCN1c1ncnc2c1CCC2` (stereo unspecified): 19.1%. For the compound `CCCn1cc(NC(=O)Nc2ccc(F)c(C(=O)NC)c2)cn1`, the cytotoxicity at 10 µM came out at 6.98%. As to `CCOc1ccccc1C(=O)NCc1nncn1C1CC1`, the cytotoxicity at 10 µM was found to be 3.3%. `COc1cc(CNC(=O)c2cc(Cl)ccc2F)ccn1`: the cytotoxicity at 10 µM was -2.69%. For `CC(NC(=O)NC1CC1)c1nc(-c2ccccc2)cs1` (stereo unspecified), the cytotoxicity at 10 µM was -5.83%. On to `CCOCCN1CCN(CCOC)CC1C` (stereo unspecified), for which the cytotoxicity at 10 µM was -4.2%. For the compound `OC(CNCCn1cccn1)COc1cccc(C(F)(F)F)c1` (stereo unspecified), the cytotoxicity at 10 µM is -19.7%. As for `O=C(NC1CCC(O)CC1)c1cnc2c(cnn2C2CCCC2)c1` (stereo unspecified), the cytotoxicity at 10 µM is -3.79%. As for `COc1ccc(CNCC2CN(C3CC3)CCO2)cc1F` (stereo unspecified), the figure is -12.4%. As to `Cc1ccc(C)c(S(=O)(=O)CCN2CCCC2Cn2cncn2)c1` (stereo unspecified), the cytotoxicity at 10 µM was -8.5%. As for `Cc1nc(CN(C)Cc2cc3c(cc2OC(F)F)OCO3)oc1C`, the figure is 2.22%; as for `CC(=O)NCCNC(=O)NCCCc1cccc(F)c1`, 10.5%. Next, `O=C(CCCOc1ccccc1F)Nc1cc[nH]n1`: -11%. With `Cc1ccc(S(N)(=O)=O)cc1C(=O)NCC1Cc2ccccc2O1` (stereo unspecified), the cytotoxicity at 10 µM turned out to be 3.04%. As to `Cc1cccc(N(C)Cc2nc3c(cnn3C)c(=O)[nH]2)c1C`, the cytotoxicity at 10 µM is -9.23%. In the case of `CCN(Cc1nc2c(cnn2C)c(=O)[nH]1)c1cc(C)ccc1C`, the cytotoxicity at 10 µM is -11.3%. In the case of `CCc1cnc(CN2CCC(O)(c3cc(OC)cc(OC)c3)CC2)o1`, the cytotoxicity at 10 µM was -0.276%.

On to `CN(Cc1ccc(Br)s1)Cn1nc(-c2ccccc2)oc1=O`, for which the cytotoxicity at 10 µM is 4.86%.

For `CN(C(=O)CNc1ccc(C#N)cc1)C1CCN(c2ccccn2)CC1`, the cytotoxicity at 10 µM turned out to be 18.7%. Next, `O=C(O)CSc1nc(-c2ccc3c(c2)CCC3)n[nH]1`: 1.88%; `CC(C)c1nc2n(n1)CC(NCCc1cccs1)CC2` (stereo unspecified): -5.71%; `CNS(=O)(=O)c1cccc(CNC(=O)c2cnn(C)c2C)c1`: 0.857%.

Regarding `CCCC(C#N)NC(=O)Cc1csc(CC)n1` (stereo unspecified), the cytotoxicity at 10 µM was -2.08%. `CC(C)CCN(C(=O)CCn1cc(S(N)(=O)=O)cn1)C1CC1`: the cytotoxicity at 10 µM is 3.92%. On to `Cc1ccc(C(=O)NCC2CCN(C)c3ccccc32)c(=O)[nH]1` (stereo unspecified), for which the cytotoxicity at 10 µM stood at 12.6%. As to `CC1CN=C(N2CCN(C(=O)Nc3nc(-c4ccccc4)ns3)CC2)S1` (stereo unspecified), the cytotoxicity at 10 µM was found to be 10.6%.

As to `CN(C)CC(=O)N1CCO[C@@H]2CC(COCc3ccncc3)C[C@H]21` (stereo partly specified), the cytotoxicity at 10 µM was -108%. Regarding `O=S(=O)(NCC1CCCN(Cc2ccccc2F)C1)C1CC1` (stereo unspecified), the cytotoxicity at 10 µM is -8.27%. As for `Cn1cc(Cl)c(CN(Cc2ccsc2)CC2CCCO2)n1` (stereo unspecified), the figure is -3.84%; as for `COc1cccc(N2CCN(Cc3nccc(OC)c3OC)CC2=O)c1`, 3.63%; as for `Cc1nc(C(=O)N[C@H]2COC[C@@H]2N2CCCCC2)cs1`, 15.5%. In the case of `CC(C)(C)SCCN1CC(=O)N2CC[C@@H](O)C[C@H]2C1=O`, the cytotoxicity at 10 µM is 4.01%. In the case of `CCNC(=O)[C@@H]1C[C@@H](N)CN1C(=O)c1[nH]c2ccccc2c1CC`, the cytotoxicity at 10 µM came to 0.106%. Next, `Cc1cccn2cc(C(=O)N3CCCN(CC4CC4)C(C(C)C)C3)nc12` (stereo unspecified): 1.46%.

Regarding `Cc1cc(C)n(CCNC(=O)c2ncc[nH]2)c(=O)n1`, the cytotoxicity at 10 µM is 2.84%. On to `CC(=O)Nc1cccc(C(=O)Nc2cnc3n2CCCC3)c1`, for which the cytotoxicity at 10 µM was found to be 4.36%.

Regarding `COC(=O)c1cccn1C1CCN(C(=O)c2ccc(C)cc2O)CC1`, the cytotoxicity at 10 µM is -6.97%.

Take `Cc1cc(CN(C)C2CCCN(Cc3noc(C4CC4)n3)C2)on1` (stereo unspecified): the cytotoxicity at 10 µM was -1.68%. As for `O=C(NCc1ccccc1Cn1cncn1)C1CCC1`, the cytotoxicity at 10 µM was -4.43%. Regarding `O=C(CCCOc1ccc(F)cc1F)N1CCCC(n2cccn2)C1` (stereo unspecified), the cytotoxicity at 10 µM was -4.75%. Next, `CC(=O)Nc1nc(CN2CCn3c(C)nnc3C2)cs1`: -1.68%; `CCNC(=O)CNCc1c(C(C)C)nn(C)c1N1CCOCC1`: -6.45%. As for `CCOc1ncccc1CNC(=O)N1CCC(n2cncn2)CC1`, the cytotoxicity at 10 µM was -1.26%. Consider `Cc1cnn(CC2CCCN2C(=O)c2cccc3c2OCO3)c1` (stereo unspecified), for which the cytotoxicity at 10 µM is -5.25%. As for `CC(C)C(=O)N(C)Cc1nc(N2CCCC2)ncc1-c1ccncc1`, the figure is 6.54%; as for `COc1cccc(CN2CCC3(CC2)CCN(c2ncccn2)C3)c1`, -7.46%; as for `CCS(=O)(=O)N1CCOCC2(CCN(c3ccccn3)C2)C1` (stereo unspecified), 5.66%. `c1cc(CN2C[C@@H]3OCCN(CCN4CCCC4)[C@@H]3C2)cs1`: the cytotoxicity at 10 µM is -1.46%. With `CNC(=O)[C@H]1C[C@@H]2CN(C(=O)c3ccc(C)nc3)C[C@@H]2N1C(C)C`, the cytotoxicity at 10 µM is -116%. In the case of `Cc1cccc(CN2CCCCC23CCNC3)n1` (stereo unspecified), the cytotoxicity at 10 µM worked out at 1.49%.

As to `CCOCC1CN(Cc2nccs2)Cc2nn(CC3CC3)cc21` (stereo unspecified), the cytotoxicity at 10 µM was -1.81%. For the compound `O=C(O)c1cc2c(nc1-c1ccsc1)CCN(C1CCOC1)CC2` (stereo unspecified), the cytotoxicity at 10 µM worked out at 15%. With `c1cnc(N2CC3(CCN(Cc4ccncc4)C3)C2)nc1`, the cytotoxicity at 10 µM was -82.8%. Next, `CCN1C[C@@H]2[C@@H](OC)CCN(C(=O)Cc3ccsc3)[C@@H]2C1`: 0.11%. Next, `Cc1ncsc1CN1CC[C@H]2OCC[C@@]2(C(=O)N2CCOCC2)C1`: 6.91%; `O=C1C[C@@H]2CC[C@H](CN1)N2C(=O)CCc1ccccc1`: -0.0739%. In the case of `O=C1C[C@@H]2CC[C@H](CN1)N2C(=O)Cc1ccsc1`, the cytotoxicity at 10 µM is 1.6%.
